Assay outcomes from PubChem BioAssay.
thrombin 1536: thrombin (human) inhibition. P00734. AID 1046. inhibition, % at 5 µM. alpha-thrombin, Boc-VPR-AMC fluorogenic substrate cleavage. hit rate 0.26% among 220,000;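 active = inhibition at or above 40%; inactive = inhibition below 40%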
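Material: human alpha-thrombin protein; Also added: Boc-VPR-AMC substrate, 15 µM final; Timing: enzyme reaction carried out at room temperature; Signal: fluorescence, ex 355 nm, em 460 nm; Measure: % inhibition of thrombin; Controls: enzyme without compound as high, wells lacking enzyme as low.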
FXIIa inh: blocks human coagulation factor XIIa protease activity; purified FXIIa, Boc-QGR-AMC fluorogenic substrate, 2 h; inhibition, % at 5 µM; P00748; hit rate 0.3% among 220,000; AID 800; in the data active = inhibition above about 40%
FXIa inh: inhibitors of human coagulation factor XIa; inhibition, % at 5 µM; hit rate 0.14% among 220,000; purified FXIa, Boc-Glu-Ala-Arg-AMC fluorogenic substrate; P03951;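 active = inhibition of at least 40%; inactive = inhibition below 40%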;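 also: fluorescence of freed AMC excited at 355 nm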
Tb hexokinase: T. brucei hexokinase 1 inhibition | inhibition, % at 10 µM | hit rate 0.11% among 220,000 | recombinant TbHK1, G6PDH-coupled NADH A340 | AID 1430;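 active = inhibition of 50% or more in the single-dose primary screen; inactive = inhibition below 50%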
KLK5 inh: kallikrein 5 (human) inhibition | recombinant hK5, fluorogenic AMC substrate cleavage | inhibition, % at 5 µM | hit rate 0.59% among 210,000 | AID 873;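 active = inhibition of 40% or more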
Target sequence (Q9Y337 67-293 limits assumed): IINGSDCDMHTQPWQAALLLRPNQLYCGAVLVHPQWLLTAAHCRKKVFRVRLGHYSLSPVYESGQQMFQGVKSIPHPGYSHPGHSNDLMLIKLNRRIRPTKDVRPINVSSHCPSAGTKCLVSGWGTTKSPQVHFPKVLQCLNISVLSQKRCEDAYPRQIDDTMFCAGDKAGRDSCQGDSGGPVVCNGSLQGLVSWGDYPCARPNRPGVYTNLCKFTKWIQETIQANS
A number is an active result; – = inactive. Sampled rows, rich in hits. Any-hit rate of the full collection: about 1.1%.

SMILES	thrombin 1536	FXIIa inh	FXIa inh	Tb hexokinase	KLK5 inh
COc1ccc(Cl)cc1N(CC(=O)NC(C)(C)C)S(=O)(=O)c1ccc(C)c([N+](=O)[O-])c1	–	–	–	–	45
O=C(NCc1ccccn1)c1cccc(NS(=O)(=O)c2cccc(F)c2)c1	–	–	–	–	–
CCN(Cc1ccccc1)C(=O)COC(=O)c1cc(=O)[nH]c2ccccc12	–	–	–	–	–
O=C(CCN1C(=O)c2ccc([N+](=O)[O-])cc2C1=O)Nc1ccc(O)cc1C(=O)O	–	–	–	–	–
CC(=O)C1=C(C)NC(C)=C(C(C)=O)C1c1ccccc1	–	–	–	–	–
O=[N+]([O-])c1ccc(N2CCCC2)cc1NC1CC1	–	–	–	–	44
COc1ccc(NC(=O)c2cccn(CC=C(C)C)c2=O)cc1	–	–	–	–	–
CCCCC(=O)NC1(C(F)(F)F)C(=O)N(CC(C)C)C2=C1C(=O)CC(C)(C)C2 (centres undefined)	–	–	–	–	–
Cc1cc2c(C)nc(N/N=C/c3ccc(F)cc3)nc2o1	–	–	–	–	–
Cc1n[nH]c(C)c1CCC(=O)N/N=C/c1cccs1	–	48	–	–	69
O=C(CC1NCCNC1=O)NC1Cc2ccccc2C1 (centres undefined)	–	–	–	–	–
CCN(CC)c1nc(-c2ccccn2)nc(-c2ccccc2)c1C#N	–	–	–	–	–
Cc1cc(C)nc(Nc2ccccc2Br)n1	45	–	–	–	59
O=C(CN(Cc1ccco1)C(=O)Cn1nnc(-c2cccs2)n1)NCC1CCCO1 (centres undefined)	–	–	–	–	–
Cc1cc(C)nc(SCCS(=O)(=O)Cc2ccc(Cl)cc2)n1	–	–	–	–	–
Cc1cc(C)cc(NC(=O)c2ccc(Cn3nc(C)c(Cl)c3C)o2)c1	–	–	–	–	120
CC(=O)NNC(=S)NC(=O)c1ccc(C)cc1	–	–	–	–	–
CC(=O)N(Cc1c(C)nn(-c2ccccc2)c1Cl)c1ccc(Cl)cc1	–	–	–	–	–
CC(NC(=O)COC(=O)/C(=C/c1cccs1)c1cccs1)c1ccccc1 (centres undefined)	–	–	–	–	–
Nc1c(-c2ccccc2)c(CSc2nc3ccccc3[nH]2)nn1-c1ccc(Cl)cc1	–	–	–	–	62
COc1ccc(-c2ccc([C@H]3[C@@H]4C=CCC[C@@]4(C)C(=O)N3Cc3ccccc3)c(F)c2)cc1	–	–	–	–	–
C/C(Cc1ccccc1)=N\NC(=O)CNC(=O)c1ccc(Cl)cc1Cl	–	86	–	–	78
CCCCNC(=O)Cc1coc2ccc3ccccc3c12	–	–	–	–	58
O=C(NCCc1ccc(Cl)cc1)C1CCN(c2ncccn2)CC1	–	–	–	–	–
C=CCn1cc(C(=O)NCc2ccc3c(c2)OCO3)c(=O)c2cc(S(=O)(=O)N(CC)CC)ccc21	42	–	–	–	–
SMILES	thrombin 1536	FXIIa inh	FXIa inh	Tb hexokinase	KLK5 inh
COc1cc(/C=N/NC(=O)C(=O)Nc2ccccn2)ccc1O	–	–	–	–	70
O=C1CN(Cc2ccccc2)C(=NCc2ccco2)S1	–	44	–	–	–
Cc1ccc(S(=O)(=O)/N=C/c2ccco2)cc1	104	–	–	–	87
O=C1NC(=Nc2cccc(O)c2)S/C1=C\c1cccnc1	–	–	–	–	66
CC12CCC(c3c(C(=O)N4CCOCC4)nn(-c4ccccc4)c31)C2(C)C (centres undefined)	–	40	–	–	41
Cc1cc(C)nc(SCCS(=O)(=O)Cc2ccccc2)n1	–	–	–	–	115
CCc1ccc(C2c3[nH]c4ccccc4c3CCN2C(=O)c2cc[n+]([O-])cc2)cc1 (centres undefined)	–	–	–	–	50
O=C(NCCN1CCOCC1)c1c[nH]c2ccc(S(=O)(=O)N3CCOCC3)cc2c1=O	–	–	–	–	–
CC12C=CC3(O1)C(C(=O)N(c1cccnc1)C3C(=O)NC1CCCCC1)C2C(=O)Nc1ccccc1 (centres undefined)	–	–	–	–	72
COc1ccccc1NC(=S)N/N=C1\CC(C)(C)Oc2ccc(O)cc21	–	–	–	–	57
CC(=O)C1=C(C)NC(C)=C(C(C)=O)C1c1cccs1	–	–	–	–	79
Cc1ccc(CNC(=O)c2ccc(Cn3nc(C)c(Cl)c3C)o2)cc1	–	–	–	–	–
S=c1[nH]nc(CSCCOc2ccccc2)o1	–	–	–	–	–
CC(C)CC(NS(=O)(=O)c1cccc(C(=O)O)c1)C(=O)O (centres undefined)	–	–	–	–	–
C=CCn1c(SCc2c(C)noc2C)nc2cc(C(=O)O)ccc2c1=O	46	–	–	–	–
